Source: ChEMBL document CHEMBL1143665, “Novel acyclic enediynes inhibit Cyclin A and Cdc25C expression and induce apoptosis phenomenon to show potent antitumor proliferation” (2007)
Activity calls are given as the source filed them. The calls are words filed in the database; no cut-off is given here.

How the values were obtained:
[1] = system: K562; test: Effect on Cdk1 protein levels in human K562 cells at 50 uM; assay type: functional, cell-based
Summary of the method: (§1)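 Western blot of treated K-562 cells: lysis in Tris pH 7.5/1% NP-40/EDTA/NaCl with protease inhibitors on ice 30 min, spun 20,000g 30 min 4 °C; 50 µg lysate on 12% SDS-PAGE, PVDF transfer, probed with anti-Cdk1, -Cdk2, -Cyclin A, -Cyclin B1 or -Cdc25C; enhanced chemiluminescence detection.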

[2] = system: SR; test: Cytotoxicity against human SR cells; assay type: functional
[3] = system: MDA-MB-435; test: Cytotoxicity against human MDA-MB-435 cells; assay type: functional
[4] = system: K562; test: Cell cycle arrest in human K562 cells by accumulation at G2/M phase cell at 50 uM after 24 hrs relative to control; assay type: functional
Summary of the method: (§2)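 K-562 cells (RPMI 1640, 10% fetal calf serum, 37 °C, 5% CO2) exposed 24 h, pelleted, fixed in ice-cold 70% ethanol 30 min, RNase A (1 mg/ml) 37 °C 30 min, propidium iodide stain 30 min at room temperature in the dark; DNA content of 10,000 events by flow cytometry; phase and sub-G1 percentages compared with untreated control.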

[5] = system: K562; test: Induction of apoptosis in human K562 cells assessed as accumulation at subG1 phase at 50 uM after 24 hrs relative to control; assay type: functional; summary of the method: as §2
[6] = system: K562; test: Effect on Cdk2 protein levels in human K562 cells at 50 uM; assay type: functional, cell-based; summary of the method: as §1
[7] = system: LOX IMVI; test: Cytotoxicity against human LOX IMVI cells; assay type: functional
[8] = system: DU-145; test: Cytotoxicity against human DU145 cells; assay type: functional
[9] = system: OVCAR-3; test: Cytotoxicity against human OVCAR-3 cells; assay type: functional
[10] = system: K562; test: Cell cycle arrest in human K562 cells by accumulation at S phase cell at 50 uM after 24 hrs relative to control; assay type: functional; summary of the method: as §2
[11] = system: K562; test: Decrease in Cyclin A protein levels in human K562 cells at 50 uM; assay type: functional, cell-based; summary of the method: as §1
[12] = system: K562; test: Effect on Cyclin B protein levels in human K562 cells at 50 uM; assay type: functional, cell-based; summary of the method: as §1
[13] = system: SF-295; test: Cytotoxicity against human SF295 cells; assay type: functional
[14] = system: K562; test: Cytotoxicity against human K562 cells; assay type: functional
[15] = system: K562; test: Decrease in Cdc25C protein levels in human K562 cells at 25 uM; assay type: functional, cell-based; summary of the method: as §1
[16] = system: K562; test: Decrease in Cdc25C protein levels in human K562 cells at 50 uM; assay type: functional, cell-based; summary of the method: as §1
[17] = system: K562; test: Cell cycle arrest in human K562 cells by accumulation at G0/G1 phase cell at 50 uM after 24 hrs relative to control; assay type: functional; summary of the method: as §2
[18] = system: K562; test: Effect on Cdk1 protein levels in human K562 cells at 25 uM; assay type: functional, cell-based; summary of the method: as §1
[19] = system: K562; test: Decrease in Cyclin A protein levels in human K562 cells at 25 uM; assay type: functional, cell-based; summary of the method: as §1
[20] = system: HCT-15; test: Cytotoxicity against human HCT15 cells; assay type: functional
[21] = system: K562; test: Effect on Cdk2 protein levels in human K562 cells at 25 uM; assay type: functional, cell-based; summary of the method: as §1
[22] = system: K562; test: Effect on Cyclin B protein levels in human K562 cells at 25 uM; assay type: functional, cell-based; summary of the method: as §1
[23] = system: SK-OV-3; test: Cytotoxicity against human SKOV3 cells; assay type: functional
[24] = system: MDA-MB-231; test: Cytotoxicity against human MDA-MB-231 cells; assay type: functional
[25] = system: M14; test: Cytotoxicity against human M14 cells; assay type: functional
[26] = system: K562; test: Induction of apoptosis in human K562 cells at 50 uM in presence of Z-DEVD-FMK; assay type: functional
Summary of the method: (§3)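 K-562 cells preincubated 1 h with caspase-3 (Z-DEVD-FMK), -8 (Z-IETD-FMK) or -9 (Z-LEHD-FMK) inhibitor, then exposed 24 h; cells fixed in 70% ethanol, RNase A (500 U/ml) 37 °C 15 min, propidium iodide 50 µg/ml in PBS; sub-G1 fraction by flow cytometry.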

[27] = target: T1, Caspase-3 (Homo sapiens) (UniProt P42574); test: Increase in caspase 3 activation in human K562 cells at 25 uM relative to control; assay type: cell-based
T1 sequence (whole entry): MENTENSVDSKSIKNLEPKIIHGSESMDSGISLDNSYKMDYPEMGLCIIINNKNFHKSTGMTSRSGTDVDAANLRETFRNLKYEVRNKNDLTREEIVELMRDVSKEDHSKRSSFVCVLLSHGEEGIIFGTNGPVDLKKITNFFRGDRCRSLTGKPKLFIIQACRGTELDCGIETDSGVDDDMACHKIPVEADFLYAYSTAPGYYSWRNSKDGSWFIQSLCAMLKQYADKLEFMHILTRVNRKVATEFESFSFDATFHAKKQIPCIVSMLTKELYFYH
Summary of the method: (§4)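 K-562 cells treated 24 h, washed, lysed in 50 mM Tris-HCl pH 7.4, 1 mM EDTA, 10 mM EGTA, spun 18,000g 3 min; lysate (50 µg protein) incubated with 100 µM caspase-specific colorimetric substrate at 37 °C for 1 h; cleavage read as absorbance at 405 nm, expressed as fold of control.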

[28] = target: T2, Caspase-9 (Homo sapiens) (UniProt P55211); test: Increase in caspase 9 activation in human K562 cells at 25 uM relative to control; assay type: cell-based; summary of the method: as §4
T2 sequence (whole entry): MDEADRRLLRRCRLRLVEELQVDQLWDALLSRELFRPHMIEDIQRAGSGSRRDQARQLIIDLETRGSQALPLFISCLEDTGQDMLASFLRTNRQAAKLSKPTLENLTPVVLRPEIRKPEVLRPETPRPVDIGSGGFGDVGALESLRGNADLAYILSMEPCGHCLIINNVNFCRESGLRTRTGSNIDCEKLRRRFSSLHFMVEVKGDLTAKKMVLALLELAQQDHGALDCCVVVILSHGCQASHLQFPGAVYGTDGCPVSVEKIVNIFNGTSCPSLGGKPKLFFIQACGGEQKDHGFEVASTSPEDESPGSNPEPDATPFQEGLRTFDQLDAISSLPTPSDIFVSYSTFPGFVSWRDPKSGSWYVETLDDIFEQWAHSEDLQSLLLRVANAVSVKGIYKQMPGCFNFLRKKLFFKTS

[29] = target: T1, Caspase-3 (Homo sapiens); test: Increase in caspase 3 activation in human K562 cells at 50 uM relative to control; assay type: cell-based; summary of the method: as §4
[30] = system: K562; test: Induction of apoptosis in human K562 cells at 50 uM in presence of Z-IETD-FMK; assay type: functional; summary of the method: as §3
[31] = target: T2, Caspase-9 (Homo sapiens); test: Increase in caspase 9 activation in human K562 cells at 50 uM relative to control; assay type: cell-based; summary of the method: as §4
[32] = target: Caspase-8 (Homo sapiens) (UniProt Q14790); test: Increase in caspase 8 activation in human K562 cells at 50 uM relative to control; assay type: cell-based; summary of the method: as §4
[33] = target: Caspase-8 (Homo sapiens) (UniProt Q14790); test: Increase in caspase 8 activation in human K562 cells at 25 uM relative to control; assay type: cell-based; summary of the method: as §4
[34] = system: K562; test: Induction of apoptosis in human K562 cells at 50 uM in presence of Z-LEHD-FMK; assay type: functional; summary of the method: as §3

Caspase-8 (Homo sapiens), sequence (Q14790 217-374 limits assumed): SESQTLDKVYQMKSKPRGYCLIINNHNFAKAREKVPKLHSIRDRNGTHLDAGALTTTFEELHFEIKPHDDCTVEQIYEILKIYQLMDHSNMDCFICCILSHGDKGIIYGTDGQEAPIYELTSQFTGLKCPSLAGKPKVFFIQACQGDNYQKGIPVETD
Caspase-8 (Homo sapiens), sequence (Q14790 385-479 limits assumed): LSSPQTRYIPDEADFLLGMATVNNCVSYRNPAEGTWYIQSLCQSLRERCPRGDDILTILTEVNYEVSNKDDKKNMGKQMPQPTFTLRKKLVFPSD

| SMILES | GI50 [2] [µM] | GI50 [3] [µM] | Activity [4] [%] | Activity [5] [%] | GI50 [7] [µM] | GI50 [8] [µM] | GI50 [9] [µM] | Activity [10] [%] | GI50 [13] [µM] | GI50 [14] [µM] | Activity [17] [%] | GI50 [20] [µM] | further results |
| --- | --- | --- | --- | --- | --- | --- | --- | --- | --- | --- | --- | --- | --- |
| OCCCCC#Cc1ccccc1C#Cc1ccccc1C(F)(F)F | 0.4 | 0.8 | 86.5 | 10.47 | 4.9 | 6.1 | 2.3 | 10.8 | 2.3 | 1.1 | 2.7 | 3.5 | Activity [1]: inactive; Activity [6]: inactive; Activity [11]: Active; Activity [12]: inactive; Activity [15]: Active; Activity [16]: Active; Activity [18]: inactive; Activity [19]: Active; Activity [21]: inactive; Activity [22]: inactive |
| COc1cccc(C#Cc2ccccc2C#CCCCCO)c1 | 1.9 | 1.9 | 84.6 | 10.81 | 6.3 | 4.1 | 10.7 | 11.9 | 7.9 | 1.8 | 3.4 | 3.6 | – |
| OCCCCC#Cc1ccccc1C#Cc1ccccn1 | 25.5 | 25.1 | 17 | 4.4 | 27.7 | 9.8 | 26.1 | 52.6 | 21.8 | 29 | 30.4 | 29.8 | – |
| OCCC#Cc1ccccc1C#Cc1ccccc1 | – | – | – | – | – | 12.5 | – | – | 28.1 | 11 | – | – | GI50 [23]: 17.3 µM; GI50 [24]: 3.41 µM; GI50 [25]: 16 µM |
| OCCCCC#Cc1ccccc1C#Cc1ccccc1 | – | – | – | – | – | 5.22 | – | – | 0.15 | 21.1 | – | – | GI50 [23]: 10.7 µM; GI50 [24]: 4.29 µM; GI50 [25]: 10 µM |
| CSc1ccccc1C#Cc1ccccc1C#CCCCCO | 3.5 | 3.9 | 55.7 | 9.23 | 5.8 | 4.7 | 14.7 | 24.6 | 1.5 | 6.1 | 19.8 | 3.8 | – |
| OCCCCC#Cc1ccccc1C#Cc1ccc(C(F)(F)F)cc1 | 0.6 | 16.3 | 24.8 | 5.36 | 17.1 | 15.8 | 17.8 | 38.3 | 19.1 | 18.2 | 36.9 | 12.5 | – |
| OCCCCC#Cc1ccccc1C#Cc1cccc(C(F)(F)F)c1 | 18.3 | 16.9 | 29.4 | 3.84 | 17.5 | 15.3 | 16.8 | 40 | 16.5 | 22.5 | 30.6 | 16.3 | – |
| OCCCCC#Cc1ccccc1C#Cc1ccc(O)cc1 | – | 16.1 | 34.9 | 23.56 | 13.6 | 16.8 | 14.8 | 39.5 | 16.2 | 20.4 | 25.6 | 14.1 | Activity [26]: 17%; Fold change [27]: 1.4; Fold change [28]: 1.5; Fold change [29]: 2.6; Activity [30]: 19%; Fold change [31]: 1.7; Fold change [32]: 1.8; Fold change [33]: 1.2; Activity [34]: 42% |
| COc1ccccc1C#Cc1ccccc1C#CCCCCO | 1 | 20.2 | 27.6 | 8.08 | 17.9 | 14.3 | 19.8 | 41.5 | 22.1 | 15.5 | 30.9 | 19.9 | – |
| OCC#Cc1ccccc1C#Cc1ccccc1 | – | – | – | – | – | 14.9 | – | – | 20.6 | 26 | – | – | GI50 [23]: 16.6 µM; GI50 [24]: 3.26 µM; GI50 [25]: 10.6 µM |
| OCCCCC#Cc1ccccc1C#Cc1cccs1 | 1.8 | 16.6 | 29.8 | 5.23 | 13.9 | 13 | 15 | 47.5 | 19 | 20.3 | 22.7 | 13.1 | – |
| OCCCCC#Cc1ccccc1C#Cc1cccc(O)c1 | – | 16.1 | 36.2 | 18.25 | 16.7 | 17.4 | 20 | 37.1 | 21 | 19.2 | 26.7 | 13.6 | – |
| N#Cc1ccc(C#Cc2ccccc2C#CCCCCO)cc1 | – | 18.9 | 10.8 | 5.65 | 18.3 | 16 | 19.9 | 38 | 21.5 | 21.7 | 51.2 | 15.6 | – |
